TPT1 inh – C. albicans TPT1 enzyme inhibition. recombinant caTPT1, FP RNA substrate dephosphorylation. inhibition, % at 5 µM. 0.81% of 300,000 active;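 active means inhibition above the mean of all tested compounds plus 3 SD, set per screening campaign, cut at about 24% in these data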;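 further: plate controls were DMSO alone for no effect and ferristatin control at 100 nM for full effect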
Rpn11 block – Rpn11 (human) deubiquitinase inhibition; 0.59% of 360,000 active; AID 588493; calls only at 20 µM; human 26S proteasome, Ub4-pepOG fluorescence polarization; 20S core pre-blocked with epoxomicin;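 active means inhibition at 20 µM, scaled to each plate's controls, above about 33%, limit read from the data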
CSN inh – CSN deneddylation inhibition; Q92905; Purified CSN, SCF-Nedd8-OG deneddylation, fluorescence polarization; inhibition, % at 12.5 µM; 0.38% of 360,000 active; AID 651999;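 active means pattern-corrected inhibition above about 35%, with an unprinted fluorescence ratio check between 0.5 and 1.5, limit read from the data, passing the limit was not always enough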;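 further: 0% = enzyme with substrate and 100% = substrate without enzyme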
Target sequence (Q92905 whole entry, looked up, one chain of several): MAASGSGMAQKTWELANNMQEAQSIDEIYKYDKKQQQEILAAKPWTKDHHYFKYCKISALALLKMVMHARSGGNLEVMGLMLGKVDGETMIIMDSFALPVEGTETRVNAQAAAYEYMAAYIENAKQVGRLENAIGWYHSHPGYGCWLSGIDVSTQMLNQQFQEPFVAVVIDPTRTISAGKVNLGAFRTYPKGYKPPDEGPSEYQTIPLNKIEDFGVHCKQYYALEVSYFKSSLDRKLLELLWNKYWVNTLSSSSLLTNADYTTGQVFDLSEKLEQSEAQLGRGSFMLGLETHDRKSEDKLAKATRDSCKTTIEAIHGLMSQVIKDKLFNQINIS
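test system = HEK293T-derived human Csn5 enzyme | amount = 0.24 nM Csn5 enzyme, final concentration | medium = Tris/NaCl/DTT buffer, pH 7.5 | schedule = 90 min reaction at room temperature | signal = FP | evaluation = inhibition of Csn5 cleavage, % | compound dosing = single dose of 12.5 µM compound with 0.25% DMSO | probe or stimulus = 10 nM SCFSkp2-Nedd8OG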
PKA-R2B activ – PKA-R2B complex activation. P22694+P31323. PKA-R2B holoenzyme dissociation, Cy5-IP20 fluorescence polarization; R2B truncated from residue 108, S112A mutant; 0% DMSO only, 100% 113 µM cGMP. activation, % at 11.4 µM. 0.079% of 340,000 active. AID 504700;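 active means activation above a cutoff set at the mean over all compounds plus 3 SD, cut at about 18% in these data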;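 further: higher means more holoenzyme dissociation and a rise in polarization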
PKA-R1A activ – activators of PKA-R1A complex | 0.083% of 340,000 active | PKA-R1A dissociation, Cy5-IP20 fluorescence polarization; scaled: DMSO 0%, 113 µM cGMP 100% | AID 504707 | activation, % at 11.4 µM | P00514+P68181;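 active means percent activation above the mean of all tested compounds plus 3 SD, cut at about 19% in these data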;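 further: higher means more PKAc released from R1A so a rise in polarization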
HNF4A DNA FP – change in binding of human HNF4 alpha to DNA | 0.3% of 360,000 active | HNF4a-FITC DNA binding, fluorescence polarization, 1 h | activity change, % at 10 µM | AID 1224865 | P41235; in the data active means activity change above about 30%, passing the limit was not always enough
TPT1 inh confirm – confirmation of Candida albicans TPT1 inhibitors | shares compounds with TPT1 inh | recombinant caTPT1, fluorescence polarization, RNase T1 coupled | inhibition, % at 5 µM | 74% of 2,400 active | AID 2149;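 active means inhibition above the primary screen limit, the mean inhibition of all tested compounds plus 3 SD, cut at about 25% in these data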
RNase T1 counter – counter-screen for TPT1 inhibitors: inhibitors of Aspergillus oryzae RNase T1. shares compounds with TPT1 inh. RNase T1 cleavage, fluorescence polarization, 1536-well. inhibition, % at 5 µM. 83% of 2,400 active;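 active means inhibition above the solvent-only control well mean plus 3 SD, limit set per screening run, cut at about 23% in these data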;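 further: plate controls were DMSO wells with enzyme for no effect and wells without RNase T1 for full effect; inhibitors block cleavage so intact labeled substrate keeps polarization high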
Target sequence (P00651 whole entry, looked up): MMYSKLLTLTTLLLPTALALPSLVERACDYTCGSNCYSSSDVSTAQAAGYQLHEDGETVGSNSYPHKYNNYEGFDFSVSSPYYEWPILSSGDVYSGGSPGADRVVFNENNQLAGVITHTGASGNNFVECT
* marks the source's active call; other numbers are inactive results; i = inactive; . = no result given; ! = a repeat was not active. In the library only some 1.6% were active in any assay of this set; here they are far more common.

SMILES	TPT1 inh	Rpn11 block	CSN inh	PKA-R2B activ	PKA-R1A activ	HNF4A DNA FP	TPT1 inh confirm	RNase T1 counter
O=C(N/N=C/c1ccco1)c1cc([N+](=O)[O-])cc([N+](=O)[O-])c1	-1.3	i	-8.8	1.1	-12.8	2.4	.	.
O=C(COc1ccccc1[N+](=O)[O-])N/N=C/c1ccc(O)c([N+](=O)[O-])c1	60.6*	i	0.8	-8.8	-2.9	-5.2	8.8	11.7
C=CC[C@@H](CC(=O)N(CCO)Cc1ccccc1)C(=O)NCCOC(=O)[C@H](CC=C)CC(=O)OC(C)(C)C	.	i	-1.6	-4.2	-6.3	4.2	.	.
O=C(Cn1cnc2ccccc21)c1ccc(Br)cc1	3.8	i	-1.9	-2.5	-6.2	2.6	.	.
C(=N\NC1=Nc2cccc3cccc1c23)/c1ccccc1	26.3*	i	6.5	-6.2	-4.4	26.0	41.8*	57.7*
COc1ccc(C(=O)c2c(N)sc3c2CCN(C)C3)cc1	41.8*	i	2.9	0.1	-0.2	-13.0	40.4*	48.4*
Nc1c(C(=O)NC2CC2)sc2nc3c(c(-c4ccco4)c12)CC/C3=C/c1ccco1	36.2*	i	51.8	9.4	10.7	-41.5	2.5	0.5
N#Cc1c(NC(=O)CSc2nnc(-c3ccncc3)n2CC2CCCO2)sc2c1CCCC2 (stereo unspecified)	115.1*	i	1.2	-2.5	-5.2	1.5	5.3	7.1
CC1CCC2C(C1)Nc1c(C(=O)O)cccc1C2(C)C (stereo unspecified)	0.4	i	-0.5	-1.4	13.7	-1.5	.	.
Nc1nc(SCC(=O)Nc2ccc3c(c2)OCO3)n[nH]1	40.6*	i	1.0	-0.5	0.6	-0.6	2.0	3.1
Cc1cc(/C=C(/C#N)c2nc3ccccc3[nH]2)c(C)n1-c1cc(C(=O)O)cc(C(=O)O)c1	.	i	20.6	3.9	-6.8	-33.0	.	.
COc1ccc(C(=O)C[n+]2cc(Br)cc3ccccc32)cc1[N+](=O)[O-]	45.0*	i	-1.3	0.7	-0.3	2.8	39.2*	56.1*
COc1ccccc1Cc1c(-c2cccc(Br)c2)nc2ccc(Br)cn12	.	i	11.8	.	.	20.0	.	.
COCCSc1nnc(NC(=O)C2CC(=O)N(CCc3ccc(F)cc3)C2)s1 (stereo unspecified)	-0.5	i	2.6	7.3	-1.2	0.8	.	.
CC(C)N1CC=C2C(C#N)=C(N)C(C#N)(C#N)C(c3ccccc3)C2C1 (stereo unspecified)	-26.4	i	-20.6	-9.6	7.9	-37.6	.	.
CCCCCCc1cc2cc(-c3nnc(-c4ccccc4OC)o3)c(=O)oc2cc1O	97.5*	.	87.2	4.5	2.2	88.3	97.3*	114.2*
O=C(CCCCl)Oc1ccc2cc(-c3ccc4ccccc4n3)c(=O)oc2c1	49.4*	i	9.9	8.3	7.5	17.8	35.3*	42.2*
CC(NC(=O)COC(=O)CN1C(=O)NC2(CCCC2)C1=O)c1ccc(F)cc1 (stereo unspecified)	.	i	-0.8	-5.2	5.4	3.9	.	.
COc1ccc(C(=O)N(C)Cc2ccc(C)o2)cc1OC1CCN(C(C)C)CC1	-1.1	i	2.0	-4.0	13.8	0.6	.	.
O=C(NCCc1ccccc1)c1cc(=O)c2ccccc2o1	-0.2	i	-1.4	-5.7	3.9	4.3	.	.
O=S(=O)(c1ccccc1)C1Cc2ccccc2C1Cl (stereo unspecified)	3.3	i	-6.9	.	.	1.0	.	.
Cc1c(C(c2ccc(F)cc2)c2c(C)n(C)n(-c3ccccc3)c2=O)c(=O)n(-c2ccccc2)n1C	-2.5	i	2.5	13.8	-4.7	-2.4	.	.
COC(=O)C/C=N/N=C1/NC(=O)/C(=C/C(=O)O)S1	3.5	i	6.3	2.8	-3.7	-4.8	.	.
CCOC(=O)C1=C(c2ccccc2)N=c2s/c(=C\c3ccc(O)cc3)c(=O)n2C1c1cccs1 (stereo unspecified)	31.2*	.	45.4*	-1.5	7.8	21.7	52.5*	60.2*
O=C1CCCCC1C1(O)C(=O)Nc2ccccc21 (stereo unspecified)	.	i	2.3	-3.4	2.6	0.6	.	.
SMILES	TPT1 inh	Rpn11 block	CSN inh	PKA-R2B activ	PKA-R1A activ	HNF4A DNA FP	TPT1 inh confirm	RNase T1 counter
CCn1c(=S)[nH]c2cc(C(=O)O)ccc21	-3.2	.	.	.	.	.	.	.
Cc1[nH]c(=O)[nH]c(=O)c1S(=O)(=O)NCCc1ccc(S(N)(=O)=O)cc1	-4.6	i	-3.4	1.1	3.2	5.9	.	.
CN(C)c1ccc(/C=C2\SC(=O)N(CCc3nnc(N)s3)C2=O)cc1	99.5*	.	32.3	-3.6	-6.3	97.2*	91.5*	102.4*
Cc1cc(/C=C2\SC(=S)NC2=O)c(C)n1C1CC1	73.6*	.	31.3	-11.9	-0.1	56.0*	106.8*	116.9*
CC1(C)NS(=O)(=O)Oc2ccccc21	-2.0	i	-4.4	-2.5	-5.0	1.1	.	.
CCCOc1ccc(-c2nc(OC)c3ccccc3n2)cc1	2.2	i	3.0	2.7	-0.6	2.2	.	.
CCn1c(SCc2nc3sc(C(=O)O)c(C)c3c(=O)[nH]2)nc2ccccc21	30.8*	i	32.6	-10.4	5.5	-1.4	24.2*	27.5*
COc1ccc(N=C2S/C(=C\c3ccc(N4CCOCC4)o3)C(=O)N2CCc2c[nH]c3ccccc23)cc1	130.9*	.	122.3	4.1	-0.2	132.2	141.0*	136.1*
CN(C(=O)CSc1nnc(COc2ccccc2F)n1N)C1CCS(=O)(=O)C1 (stereo unspecified)	-1.4	i	-0.1	0.9	2.4	-0.2	.	.
CC1(C)OC(=O)C(=Cc2ccc(-c3ccc(S(N)(=O)=O)cc3)o2)C(=O)O1	28.5*	i	11.9	-4.0	-6.7	10.4	8.0	12.5
CCOC(=O)/C=c1/s/c(=C\c2c(OC)ccc3ccccc23)c(=O)n1CC(=O)NCC1CCCO1 (stereo unspecified)	.	.	9.9	-5.3	10.3	14.8	.	.
Cc1ccc2nc(NC(=O)CSCC(=O)OCC(=O)c3ccccc3)sc2c1	30.1*	i	-2.7	6.1	-8.2	-0.5	8.7	13.8
Cc1ccc(NC(=O)CN2C(=O)N/C(=C/c3ccc(C)s3)C2=O)cc1	70.7*	.	57.8*	14.5	0.6	101.2	65.9*	75.8*
Cc1c(N=C2N=C(NC(=O)NC(C)(C)C)c3ccccc32)c(=O)n(-c2ccccc2)n1C	2.0	i	-1.4	-6.6	-8.0	2.8	.	.

Source: PubChem BioAssay (several laboratories)
